This is an account of results in ChEMBL document CHEMBL1157573, “BRAF inhibitors based on an imidazo[4,5]pyridin-2-one scaffold and a meta substituted middle ring” (J Med Chem, 2010).

Assay [1] addresses T1, Serine/threonine-protein kinase B-raf (Homo sapiens, UniProt P15056, V600E). In words: Inhibition of human BRAF V600E mutant expressed in Sf9 cells.
For assay [2], the target named is T1, Serine/threonine-protein kinase B-raf. Nature of the assay: Inhibition of BRAF V600E mutant-mediated ERK phosphorylation in human WM266.4 cells. The class given is cell-based.
Assay [3] in a line: Antiproliferative activity against human WM266.4 cells after 6 days by SRB assay. Type of assay: functional. The note with it: WM 266-4, 144 h. The method in brief: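 SRB cell proliferation assay on WM266.4 melanoma cells, which carry mutant BRAF. Growth inhibition is reported as GI50.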
For orientation: The SRB assay estimates cell density from bound dye.

The structures appear in SMILES notation.

T1 sequence (P15056 2-766 V600E limits assumed): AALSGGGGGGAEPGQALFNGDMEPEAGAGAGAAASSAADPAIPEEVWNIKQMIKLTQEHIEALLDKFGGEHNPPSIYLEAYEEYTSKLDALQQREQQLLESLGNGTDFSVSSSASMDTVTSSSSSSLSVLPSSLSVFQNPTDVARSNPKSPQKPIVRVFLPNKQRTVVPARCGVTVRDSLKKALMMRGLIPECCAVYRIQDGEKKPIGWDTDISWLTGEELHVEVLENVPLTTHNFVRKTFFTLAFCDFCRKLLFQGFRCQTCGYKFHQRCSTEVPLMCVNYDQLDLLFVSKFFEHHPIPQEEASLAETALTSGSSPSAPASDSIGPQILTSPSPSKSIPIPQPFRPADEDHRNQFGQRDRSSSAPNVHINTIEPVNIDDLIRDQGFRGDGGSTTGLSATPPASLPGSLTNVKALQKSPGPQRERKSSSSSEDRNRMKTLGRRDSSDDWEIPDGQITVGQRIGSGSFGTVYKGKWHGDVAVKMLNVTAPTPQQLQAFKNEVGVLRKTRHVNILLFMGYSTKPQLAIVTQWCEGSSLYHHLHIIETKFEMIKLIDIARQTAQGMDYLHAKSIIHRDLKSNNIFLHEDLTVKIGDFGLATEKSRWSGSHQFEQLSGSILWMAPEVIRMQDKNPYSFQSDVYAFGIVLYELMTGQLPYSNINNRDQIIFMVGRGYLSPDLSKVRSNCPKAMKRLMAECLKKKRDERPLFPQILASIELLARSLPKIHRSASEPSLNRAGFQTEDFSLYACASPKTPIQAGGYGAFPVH

In assay [1], `O=c1[nH]c2nccc(Oc3ccc(NS(=O)(=O)c4cccc(C(F)(F)F)c4)cc3)c2[nH]1` yielded an IC50 of more than 100 µM.
Turning to `O=C(Nc1cccc(Oc2ccnc3[nH]c(=O)[nH]c23)c1)Nc1cc(C(F)(F)F)ccc1F`, the IC50 in assay [1] turned out to be 0.026 µM; in assay [2], 12.2 µM. For the same molecule, the GI50 in assay [3] is 1.6 µM.
The matching figures for `O=C(Nc1cccc(Oc2ccnc3[nH]c(=O)[nH]c23)c1)c1ccccc1OC(F)(F)F`: 79 µM, 35.8 µM and 1.3 µM.
The matching figures for `CC(C)(C)c1cccc(NC(=O)Nc2cccc(Oc3ccnc4[nH]c(=O)[nH]c34)c2)c1`: 0.195 µM, 10.3 µM and 12.9 µM.
The like results for `O=C(Nc1cccc(F)c1)Nc1cccc(Oc2ccnc3[nH]c(=O)[nH]c23)c1` were, in that order, 2.75 µM, 50.2 µM and 3.3 µM.
Consider `O=c1[nH]c2nccc(Oc3cccc(NS(=O)(=O)c4cccc(OC(F)(F)F)c4)c3)c2[nH]1`, for which the IC50 in assay [1] worked out at 11.3 µM; in assay [2], 94 µM. The molecule further showed a GI50 in assay [3] of 0.83 µM.
`Cc1ccc(-n2nc(C(C)(C)C)cc2NC(=O)c2cccc(Oc3ccnc4[nH]c(=O)[nH]c34)c2)cc1`: the IC50 is 0.59 µM in assay [1] and 2.05 µM in assay [2].
As for `O=C(Nc1cccc(Oc2ccnc3[nH]c(=O)[nH]c23)c1)c1cc(Cl)cc(C(F)(F)F)c1`, the IC50 turned out to be 0.69 µM in assay [1] and 23.9 µM in assay [2]. In addition, in assay [3], the GI50 stood at 3.3 µM.
The like results for `O=C(Nc1cccc(Oc2ccnc3[nH]c(=O)[nH]c23)c1)c1ccc2sccc2c1` were, in that order, 22 µM, 66 µM and 1.5 µM.
Turning to `O=c1[nH]c2nccc(Oc3cccc(NS(=O)(=O)c4ccc(Cl)c(C(F)(F)F)c4)c3)c2[nH]1`, the IC50 in assay [1] was found to be 6.8 µM; in assay [2], 66 µM. The GI50 in assay [3] came to 40 µM.
`O=C(Nc1cccc(Oc2ccnc3[nH]c(=O)[nH]c23)c1)c1cccc(N2CCCC2)c1`: the IC50 in assay [1] is 0.115 µM; in assay [2] it was more than 100 µM. This molecule also registered a GI50 in assay [3] of more than 10 µM.
Regarding `CCC(C)(C)c1cccc(C(=O)Nc2cccc(Oc3ccnc4[nH]c(=O)[nH]c34)c2)c1`, the IC50 amounted to 0.04 µM in assay [1] and 3.1 µM in assay [2].
As to `O=C(Nc1ccc(Oc2ccnc3[nH]c(=O)[nH]c23)cc1)c1cc(F)cc(N2CCOCC2)c1`, in assay [1], the IC50 was more than 100 µM.
As for `O=C(Nc1cc(Oc2ccnc3[nH]c(=O)[nH]c23)c(Cl)cc1Cl)c1cccc(OC(F)(F)F)c1`, the figures for the IC50 in assay [1] and in assay [2] were 0.77 µM and more than 100 µM, respectively. The molecule further returned a GI50 in assay [3] of 1.2 µM.
As to `O=C(Nc1cc(Oc2ccnc3[nH]c(=O)[nH]c23)c(F)cc1F)c1cccc(OC(F)(F)F)c1`, the IC50 in assay [1] was found to be 0.01 µM; in assay [2] it was 6.9 µM. In assay [3], this molecule displayed a GI50 of 4.6 µM.
`O=C(Nc1cccc(Oc2ccnc3[nH]c(=O)[nH]c23)c1)c1cccc(OC(F)(F)F)c1F`: the IC50 in assay [1] worked out at 0.015 µM; in assay [2] it was 6.7 µM. Also, the GI50 in assay [3] was found to be 0.57 µM.
For `Cc1cc(C(=O)Nc2cccc(Oc3ccnc4[nH]c(=O)[nH]c34)c2)n(C)n1`, the concentration for half-maximal inhibition (IC50) in assay [1] was more than 100 µM; in assay [2] it was 79 µM.
As to `O=C(Nc1cccc(SC(F)(F)F)c1)c1cccc(Oc2ccnc3[nH]c(=O)[nH]c23)c1`, the IC50 in assay [1] is 0.187 µM; in assay [2], 13 µM. Also, in assay [3], the GI50 turned out to be 9.2 µM.
The like results for `O=C(Nc1cccc(Oc2ccnc3[nH]c(=O)[nH]c23)c1)c1cccc(OC(F)(F)C(F)F)c1` were, in that order, 0.023 µM, 5.7 µM and 0.841 µM.
As for `O=C(Nc1cccc(Oc2ccnc3[nH]c(=O)[nH]c23)c1)c1cccc(-n2cccc2)c1`, the IC50 in assay [1] worked out at 0.057 µM; in assay [2], 20.4 µM. Moreover, growth in assay [3] was halved (GI50) at 1.1 µM.
The matching figures for `O=c1[nH]c2nccc(Oc3cccc(NS(=O)(=O)c4cccc5ccccc45)c3)c2[nH]1`: 25 µM, 21.3 µM and 0.85 µM.
The matching figures for `O=C(Nc1cccc(Oc2ccnc3[nH]c(=O)[nH]c23)c1)c1cccc2c1OCCO2`: more than 100 µM, more than 100 µM and 40 µM.
The matching figures for `O=C(Nc1cccc(Oc2ccnc3[nH]c(=O)[nH]c23)c1)c1cccc(OC(F)(F)F)c1`: 0.014 µM, 7.56 µM and 1 µM.
`O=C(Nc1cccc(Oc2ccnc3[nH]c(=O)[nH]c23)c1)Nc1ccc(F)c(F)c1`: the values for the IC50 in assay [1] and in assay [2] were 1.12 µM and 39 µM, respectively. In assay [3], this molecule registered a GI50 of 3.7 µM.
For the molecule `Cc1ccc(-n2nc(C(F)(F)F)cc2NC(=O)c2cccc(Oc3ccnc4[nH]c(=O)[nH]c34)c2)cc1`, the values for the IC50 in assay [1] and in assay [2] were 0.5 µM and 14.8 µM, respectively. The molecule also came in with a GI50 in assay [3] of 32 µM.
As for `O=C(Nc1cccc(Oc2ccnc3[nH]c(=O)[nH]c23)c1)c1cc(F)cc(N2CCOCC2)c1`, the results for the IC50 in assay [1] and in assay [2] were 0.062 µM and 21.1 µM, respectively. Moreover, the GI50 in assay [3] is 25.1 µM.
Take `O=C(Nc1cccc(Oc2ccnc3[nH]c(=O)[nH]c23)c1)c1cccc(-n2ccnc2)c1`: the results for the IC50 in assay [1] and in assay [2] were more than 10 µM and more than 100 µM, respectively. The molecule also gave a GI50 in assay [3] of 6.2 µM.
For the molecule `O=C(Nc1ccc(Oc2ccnc3[nH]c(=O)[nH]c23)cc1)c1ccc(Br)cc1`, in assay [1], the IC50 is 14 µM.
On the same count and under the same terms, in the case of `O=c1[nH]c2nccc(Oc3ccc(NS(=O)(=O)c4ccccc4)cc3)c2[nH]1` it was 0.85 µM.
For `O=C(Cc1ccccc1)Nc1cccc(Oc2ccnc3[nH]c(=O)[nH]c23)c1`, the results for the IC50 in assay [1] and in assay [2] were 87 µM and more than 100 µM, respectively.
`O=C(Nc1ccc(Oc2ccnc3[nH]c(=O)[nH]c23)cc1)c1ccc(Cl)c(C(F)(F)F)c1` displayed an IC50 in assay [1] of 15.9 µM.
Molecule `O=C(Nc1ccc(Oc2ccnc3[nH]c(=O)[nH]c23)cc1)Nc1ccc(Cl)c(C(F)(F)F)c1` gave an IC50 in assay [1] of 0.023 µM. This IC50 is about 690-fold lower than that of the molecule before.
As to `CC(C)(C)c1cc(C(=O)Nc2cccc(Oc3ccnc4[nH]c(=O)[nH]c34)c2)n(Cc2ccccc2)n1`, the IC50 in assay [1] and in assay [2] was more than 100 µM in each case.
In the case of `COc1ccc(NC(=O)c2cccc(OC(F)(F)F)c2)cc1Oc1ccnc2[nH]c(=O)[nH]c12`, the IC50 in assay [1] was 0.34 µM; in assay [2] it was more than 100 µM.
The matching figures for `O=C(Nc1cccc(Oc2ccnc3[nH]c(=O)[nH]c23)c1)c1ccc(C(F)(F)F)cc1`: 0.73 µM and more than 100 µM.
The like results for `CC(C)(C)c1cc(NC(=O)Nc2cccc(Oc3ccnc4[nH]c(=O)[nH]c34)c2)n(-c2ccc(F)cc2)n1` were, in that order, 0.123 µM and 1.96 µM.
The matching figures for `COc1cc(NC(=O)c2cccc(OC(F)(F)F)c2)cc(Oc2ccnc3[nH]c(=O)[nH]c23)c1`: 0.064 µM and 16.6 µM.
Consider `CN(C)c1cccc(C(=O)Nc2cccc(Oc3ccnc4[nH]c(=O)[nH]c34)c2)c1`, for which the IC50 in assay [1] is more than 100 µM; in assay [2] it was 42 µM.
With `Cc1c(NC(=O)c2cccc(OC(F)(F)F)c2)cccc1Oc1ccnc2[nH]c(=O)[nH]c12`, the IC50 in assay [1] is more than 10 µM; in assay [2] it was more than 100 µM.
The matching figures for `Cc1ccc(Oc2ccnc3[nH]c(=O)[nH]c23)cc1NC(=O)c1cccc(OC(F)(F)F)c1`: more than 10 µM and more than 100 µM.
Regarding `O=c1[nH]c2nccc(Oc3ccc(NS(=O)(=O)c4ccc(Cl)c(C(F)(F)F)c4)cc3)c2[nH]1`, the IC50 in assay [1] was more than 100 µM.

A word on the IC50: it is the concentration that inhibits the measured activity by half. A higher IC50 goes with weaker potency in that assay. The term GI50 denotes the concentration at which growth is held to half of that of the control.
